FXIa inh 1536: factor XIa (human) inhibition; purified FXIa, Boc-Glu-Ala-Arg-AMC fluorogenic substrate; hit rate 0.14% among 220,000; inhibition, % at 5 µM;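 active means inhibition of at least 40%; inactive means inhibition below 40%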;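 further: fluorescence of freed AMC excited at 355 nm; 0% = enzyme without compound and 100% = no enzyme blank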
FXIIa inh: factor XIIa (human) inhibition; P00748; purified FXIIa, Boc-QGR-AMC fluorogenic substrate, 2 h; inhibition, % at 5 µM; AID 800; hit rate 0.3% among 220,000; in the data active means inhibition above about 40%;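 further: 0% = enzyme with no compound and 100% = blank without enzyme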
KLK5 inh: kallikrein 5 (human) inhibition; Q9Y337; hit rate 0.59% among 210,000; inhibition, % at 5 µM; AID 873; recombinant hK5, fluorogenic AMC substrate cleavage;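 active means inhibition of 40% or more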;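 further: 0% = enzyme controls without compound and 100% = no-enzyme blanks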
Thrombin inh: inhibitors of human thrombin; alpha-thrombin, Boc-VPR-AMC fluorogenic substrate cleavage; inhibition, % at 5 µM; hit rate 0.26% among 220,000;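 active means inhibition at or above 40%; inactive means inhibition below 40%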;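 further: 0% = enzyme with no compound and 100% = wells without enzyme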
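Assay system: human alpha-thrombin enzyme. Reagent: Boc-VPR-AMC substrate, 15 µM final. Compound dosing: one concentration per compound, 5 µM, with 0.2% DMSO. Incubation: room-temperature reaction. Technique: AMC fluorescence, 355/460 nm. Measure: % inhibition relative to enzyme controls and enzyme-free blanks.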
Wee1 degr inh: inhibitors of human Wee1 degradation; P30291; HeLa Luc-Wee1K328M stability, luciferase luminescence; 100% = proteasome inhibitor MG132 effect; reporter increase, % at 5 µM; hit rate 1.2% among 220,000; AID 1321;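 active means activation above the mean of all tested compounds plus 3 SD, set per screening run, cut at about 8.8% in these data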;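 further: cells exposed to compound for 20 h before luminescence read; 0% = DMSO alone and 100% = MG132 at 30 µM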
Target sequence (P30291 whole entry K328M): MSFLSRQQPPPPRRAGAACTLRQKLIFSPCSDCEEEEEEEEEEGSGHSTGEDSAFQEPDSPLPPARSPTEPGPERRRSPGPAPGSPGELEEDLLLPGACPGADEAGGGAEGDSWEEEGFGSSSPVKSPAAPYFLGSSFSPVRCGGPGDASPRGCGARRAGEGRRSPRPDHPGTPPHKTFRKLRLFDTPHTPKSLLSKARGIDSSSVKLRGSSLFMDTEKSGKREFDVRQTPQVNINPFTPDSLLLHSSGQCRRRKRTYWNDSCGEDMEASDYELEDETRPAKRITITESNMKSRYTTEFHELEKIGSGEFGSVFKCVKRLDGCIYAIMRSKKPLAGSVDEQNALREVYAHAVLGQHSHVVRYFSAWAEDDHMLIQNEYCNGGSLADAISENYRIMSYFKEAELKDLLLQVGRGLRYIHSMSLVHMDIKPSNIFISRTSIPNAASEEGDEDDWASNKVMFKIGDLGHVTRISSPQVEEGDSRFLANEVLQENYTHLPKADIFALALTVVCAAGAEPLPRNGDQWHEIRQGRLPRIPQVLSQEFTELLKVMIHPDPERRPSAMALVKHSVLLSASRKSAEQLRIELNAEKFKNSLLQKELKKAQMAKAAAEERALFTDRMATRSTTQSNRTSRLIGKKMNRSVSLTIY
An asterisk follows results filed as active; x = no result given. Most compounds without a hit are left out; they make up all but 2.2% or so of the library.

SMILES	FXIa inh 1536	FXIIa inh	KLK5 inh	Thrombin inh	Wee1 degr inh
Cc1cc(C)nc(Oc2ccc([N+](=O)[O-])cc2)n1	-3	-1	-7	-2	3
COC(=NC(C)C)NC(C)C	-2	5	-1	-3	3
O=C(CCc1ccccc1)Nc1ncc2c(n1)CCCC2=O	7	20	4	2	7
Cn1c(=O)c2c(nc(N3CCN(Cc4ccccc4)CC3)n2CCCc2ccccc2)n(C)c1=O	-4	0	-9	-5	10*
O=C1N(Cc2cccc(Cl)c2)C[C@@H]2C[C@@H](c3c[nH]c4ccccc34)N3CCC[C@@]123	2	12	x	2	0
CCN(CC)CCN(Cc1cc2cc(C)ccc2[nH]c1=O)C(=S)Nc1ccccc1	3	10	-13	-6	-4
CNCc1cc2ccc(C)cc2[nH]c1=O	6	0	45*	9	-1
CCN(CC)S(=O)(=O)c1ccc2c(c1)c(=O)c(C(=O)NCc1cccs1)cn2C	5	12	-7	64*	8
C/C=N\NC(=O)COc1cc(C)ccc1C	-1	8	-3	-4	-2
Cc1cc(C)nc(-n2nc(C)cc2Nc2ccccc2)n1	-2	-2	54*	104*	5
NC(=O)C(=CNc1nc(-c2ccc(Cl)c(Cl)c2)cs1)C(N)=O	-5	5	-25	0	5
O=C(CN(C(=O)C1CSC(=O)C1)c1cccc(F)c1)NC1CCCC1 (stereo not given)	-4	12	3	-15	9.2*
O=C(Oc1ccccc1N1C(=O)C2CCCCC2C1=O)c1ccccc1 (stereo not given)	8	16	2	4	3
Cc1cc(C)cc(N(C(=O)C(F)(F)F)C(C(=O)NC2CCCCC2)c2cccs2)c1 (stereo not given)	18	15	4	13	11*
O=C(c1ccccc1)N1CCN(c2ccc([N+](=O)[O-])c(NCC3CCCO3)c2)CC1 (stereo not given)	-4	0	-6	-4	11*
Cc1cc(NC(=O)COC(=O)c2cccc(S(=O)(=O)N(C)C3CCCCC3)c2)no1	7	43*	9	4	1
CCOC(=O)c1c(C)[nH]c(C(=O)N/N=C\c2ccccc2Cl)c1C	2	10	-9	-5	4
CCN(CC)CCCN(Cc1cc2cc3c(cc2[nH]c1=O)OCO3)C(=O)Nc1ccccc1OC	1	9	4	2	-1
O=C(CSc1nc2ccccc2n1Cc1ccccc1Cl)N/N=C/c1ccccc1C(=O)O	28	30	47*	23	-2
Cc1nc2ccccc2c(=O)n1Cc1ccco1	-7	7	-3	0	2
COc1cccc(C2=NOC(C(=O)Nc3cccc(C(C)=O)c3)C2)c1 (stereo not given)	-1	15	1	0	-1
COc1ccc(-c2cc(-c3ccccc3)n[nH]2)c(O)c1	-1	1	-16	-1	10*
O=C(O)c1ccc(NC2CC(=O)N(Cc3ccccc3)C2=O)cc1 (stereo not given)	-2	2	6	-3	-3
C(=N\NC1=Nc2cccc3cccc1c23)/c1ccccc1	6	7	-5	-4	8.9*
COc1cccc2c1OCC(CN1CCN(CCC(C)C)C(CCO)C1)=C2 (stereo not given)	1	9	7	-7	2
SMILES	FXIa inh 1536	FXIIa inh	KLK5 inh	Thrombin inh	Wee1 degr inh
CC(=O)Nc1ccc(S(=O)(=O)NCc2cccnc2)cc1	22	1	47*	31	1
O=C(NCc1ccc(C(=O)O)cc1)OCc1ccccc1	-2	5	-1	0	-4
Cc1ccc2nc(N/C(=N/S(=O)(=O)c3ccc(F)cc3F)c3ccccc3)sc2c1	0	6	x	-1	9.0*
N#Cc1c[nH]n2c(=O)c3c(nc12)CCCC3	-1	-1	70*	1	0
CCC(=O)Nc1ccc(S(=O)(=O)N2CCOCC2)cc1	-12	2	-9	-5	-2
Cc1ccccc1CN(C)CC(=O)Nc1c(C)cccc1C(C)C	0	6	17	-2	-2
O=C(N/N=C/c1ccco1)c1ccncc1	3	14	-5	2	15*
Oc1ccc(CCC2CCCCN2Cc2nc(C3CC3)no2)cc1 (stereo not given)	-3	6	-1	-8	-5
CCn1cc(C(=O)NCc2ccco2)c(=O)c2cc(S(=O)(=O)N3CCCC3)ccc21	3	10	1	83*	0
O=C(NCCc1ccc(Cl)cc1)Nc1cccc(Cl)c1	-1	-4	-1	0	8.9*
Cn1c(SCC(=O)N2c3ccccc3CCc3ccccc32)nnc1-c1cc2ccccc2cc1O	7	14	30	101*	-2
CC(C)(C)c1[nH]nc2c1C(c1cccnc1)C(C#N)=C(N)O2 (stereo not given)	5	12	6	2	9.9*
Cc1cc(C)n2nc(S(=O)(=O)N(C)c3ccccc3)nc2n1	18	31	55*	23	0
COc1ccc(CN(Cc2cccnc2)C(=S)NCCc2ccccc2)cc1OC	26	26	-19	-2	3
CCOc1ccc(-c2cc(N)n(S(=O)(=O)c3ccc(OC)c(OC)c3)n2)cc1	6	5	2	1	2
CCOC(=O)C1(CCCc2ccccc2)CCN(C(=O)CCOC)CC1	-3	8	x	-6	-1
C=CCc1cccc(/C=N/NC(=O)CCC(=O)Nc2ccc(C)cc2)c1O	-2	2	-10	-2	-2
COc1ccccc1-n1cnc2cc(NCc3cccs3)ccc21	4	14	5	3	-2
O=c1[nH]c2cc(S(=O)(=O)CCO)ccc2o1	1	9	-1	-3	1
O=C(Cn1nc(-c2ccccc2)ccc1=O)NCC1CCCO1 (stereo not given)	0	6	-10	2	0
CC(C)n1c(=S)[nH]c2scc(-c3cccs3)c2c1=O	8	11	-8	-1	9.1*
CS(=O)(=O)Nc1cccc(S(=O)(=O)N2CCN(C(=O)c3ccccc3)CC2)c1	10	16	8	18	1
O=C(COc1ccc(S(=O)(=O)Nc2ccccc2)cc1)N1CCOCC1	6	18	21	53*	0
NC(=O)N/N=C/C=C/c1ccccc1	16	13	17	42*	-1
O=C(Nc1cccc(S(=O)(=O)NC2=NCCC2)c1)C1CC(=O)N(c2ccc3c(c2)OCCO3)C1 (stereo not given)	-1	8	-2	-12	0
CCOC(=O)c1sc(NC(=O)CSc2nnc(Cc3ccccc3)o2)c(C(=O)OCC)c1C	9	22	74*	12	0
O=C(CSc1nnc(COc2ccccc2)n1Cc1ccco1)c1ccc(F)cc1	28	62*	-3	-9	5
CCCC(=O)n1nc(-c2cccnc2)nc1NCc1cccs1	7	13	x	100*	5
CCC(C)[C@H](NC(=O)Nc1ccc(C(C)=O)cc1)C(=O)OC (stereo not given in full)	24	44*	2	1	1

Source: PubChem BioAssay
